Values after ≈ are worked out from the molar mass of the structure shown.
Assays:
Type in all cases: functional
Staphylococcus aureus [1] = assay: Minimum inhibitory concentration required for antibacterial activity against methicillin-resistant Staphylococcus aureus 27660
Staphylococcus aureus [2] = assay: Minimum inhibitory concentration required for antibacterial activity against methicillin-resistant Staphylococcus aureus with 2% human plasma albumin
Procedure, shortened: (§1)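 MRSA ATCC 27660, with 2% human plasma albumin added to the test medium during MIC determination.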

Staphylococcus aureus [3] = assay: Minimum inhibitory concentration required for antibacterial activity against methicillin-susceptible Staphylococcus aureus 13709
Enterococcus faecium = assay: Minimum inhibitory concentration required for antibacterial activity against vancomycin-resistant Enterococcus faecium 51559
Streptococcus pneumoniae = assay: Minimum inhibitory concentration required for antibacterial activity against penicillin-resistant Streptococcus pneumoniae 51422
Mus musculus [4] = assay: No. of mice survived infected intraperitoneally with methicillin-resistant Staphylococcus aureus after 5 days of treatment at a dose of 25 mg/kg (Total mice tested 5); details: route intravenous
Procedure, shortened: (§2)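 Mouse peritonitis model: intraperitoneal infection with a 5–10 × LD50 inoculum of MRSA ATCC 27660. A single intravenous dose was given 1 h post-infection, alongside vehicle and vancomycin controls. Animals were monitored for 5 days, with survival as the primary endpoint; 5 mice per dose group.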

Staphylococcus aureus [5] = assay: Minimum inhibitory concentration required for antibacterial activity against methicillin-resistant Staphylococcus aureus with 2% human plasma albumin; value ranges from 0.13-0.25; procedure, shortened: as §1
Staphylococcus aureus [6] = assay: Minimum inhibitory concentration required for antibacterial activity against methicillin-resistant Staphylococcus aureus 27660; value ranges from 0.03-0.06
Staphylococcus aureus [7] = assay: Minimum inhibitory concentration required for antibacterial activity against methicillin-susceptible Staphylococcus aureus 13709; value ranges from <0.03-0.06
Staphylococcus aureus [8] = assay: Minimum inhibitory concentration required for antibacterial activity against methicillin-resistant Staphylococcus aureus with 2% human plasma albumin; value ranges from 0.25-1; procedure, shortened: as §1
Mus musculus [9] = assay: No. of mice survived infected intraperitoneally with methicillin-resistant Staphylococcus aureus after 5 days of treatment at a dose of 1 mg/kg (Total mice tested 5); procedure, shortened: as §2
Mus musculus [10] = assay: No. of mice survived infected intraperitoneally with methicillin-resistant Staphylococcus aureus after 5 days of treatment at a dose of 10 mg/kg (Total mice tested 5); procedure, shortened: as §2
Mus musculus [11] = assay: No. of mice survived infected intraperitoneally with methicillin-resistant Staphylococcus aureus after 5 days of treatment at a dose of 3 mg/kg (Total mice tested 5); procedure, shortened: as §2
Staphylococcus aureus [12] = assay: Minimum inhibitory concentration required for antibacterial activity against methicillin-resistant Staphylococcus aureus with 4% human plasma albumin
Procedure, shortened: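 MIC against MRSA determined with 4% human plasma albumin present in the test medium.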

Staphylococcus aureus [13] = assay: Minimum inhibitory concentration required for antibacterial activity against vancomycin-resistant Staphylococcus aureus HMC3
Staphylococcus aureus [14] = assay: Minimum inhibitory concentration required for antibacterial activity against methicillin-resistant Staphylococcus aureus 27660; value ranges from 0.25-0.5
Staphylococcus aureus [15] = assay: Minimum inhibitory concentration required for antibacterial activity against methicillin-susceptible Staphylococcus aureus 13709; value ranges from 0.13-0.06
Staphylococcus aureus [16] = assay: Minimum inhibitory concentration required for antibacterial activity against methicillin-resistant Staphylococcus aureus with 2% human plasma albumin; value ranges from 1-2; procedure, shortened: as §1
Staphylococcus aureus [17] = assay: Minimum inhibitory concentration required for antibacterial activity against methicillin-susceptible Staphylococcus aureus 13709; value ranges from 0.03-0.06
Staphylococcus aureus [18] = assay: Minimum inhibitory concentration required for antibacterial activity against methicillin-resistant Staphylococcus aureus 27660; value ranges from 0.06-0.13
Staphylococcus aureus [19] = assay: Minimum inhibitory concentration required for antibacterial activity against methicillin-resistant Staphylococcus aureus with 2% human plasma albumin; value ranges from 0.13-1; procedure, shortened: as §1
[20] = Staphylococcus aureus, Plasma, read-out: MIC

Cn1cc(NC(=O)c2ccc(NC(=O)c3cc(NC(=O)c4cc5ccccc5cn4)cn3C)cc2)cc1C(=O)NCCN1CCN(CCO)CC1
MIC (Staphylococcus aureus [1]): 16 µg/mL (≈ 23.1 µM)
MIC (Staphylococcus aureus [2]; [20]): > 32 µg/mL
MIC (Staphylococcus aureus [3]): 32 µg/mL (≈ 46.3 µM)

Cn1cc(NC(=O)c2ccc(NC(=O)c3nc(NC(=O)c4cc5ccccc5cn4)cn3C)cc2)cc1C(=O)NCCN1CCOCC1
MIC (Enterococcus faecium): 0.5 µg/mL (≈ 0.77 µM)
MIC (Staphylococcus aureus [1]): 16 µg/mL (≈ 24.6 µM)
MIC (Staphylococcus aureus [2]; [20]): 32 µg/mL (≈ 49.3 µM)
MIC (Staphylococcus aureus [3]): 2 µg/mL (≈ 3.08 µM)
MIC (Streptococcus pneumoniae): 0.5 µg/mL (≈ 0.77 µM)

Cn1cc(NC(=O)c2cc3ccccc3cn2)cc1C(=O)Nc1ccc(C(=O)Nc2cn(C)c(C(=O)NCCN3CCN(CCO)CC3)n2)cc1
MIC (Staphylococcus aureus [1]): 0.06 µg/mL (≈ 0.0866 µM)
MIC (Staphylococcus aureus [2]; [20]): 1 µg/mL (≈ 1.44 µM)
Efficacy (Mus musculus [4]): 5
MIC (Staphylococcus aureus [3]): 0.06 µg/mL (≈ 0.0866 µM)

COCCN(CCNC(=O)c1cc(NC(=O)c2ccc(NC(=O)c3cc(NC(=O)c4cc5ccccc5cn4)cn3C)cc2)cn1C)CCOC
MIC (Staphylococcus aureus [1]): 8 µg/mL (≈ 11.5 µM)
MIC (Staphylococcus aureus [2]; [20]): 32 µg/mL (≈ 46.1 µM)
MIC (Staphylococcus aureus [3]): 4 µg/mL (≈ 5.76 µM)

COC1CCN(CCNC(=O)c2nc(NC(=O)c3ccc(NC(=O)c4cc(NC(=O)c5cc6ccccc6cn5)cn4C)cc3)cn2C)CC1
MIC (Staphylococcus aureus [1]): 0.03 µg/mL (≈ 0.0443 µM)
MIC (Staphylococcus aureus [5]): 0.25 µg/mL (≈ 0.369 µM)
Efficacy (Mus musculus [4]): 2
MIC (Staphylococcus aureus [3]): 0.03 µg/mL (≈ 0.0443 µM)

Cn1cc(NC(=O)c2cc3ccccc3cn2)cc1C(=O)Nc1ccc(C(=O)Nc2cn(C)c(C(=O)NCCN3CCC(O)CC3)n2)cc1
MIC (Staphylococcus aureus [6]): 0.06 µg/mL (≈ 0.0904 µM)
MIC (Staphylococcus aureus [7]): 0.06 µg/mL (≈ 0.0904 µM)
MIC (Staphylococcus aureus [8]): 1 µg/mL (≈ 1.51 µM)
Efficacy (Mus musculus [9]): 0
Efficacy (Mus musculus [4]): 5
Efficacy (Mus musculus [10]): 5
Efficacy (Mus musculus [11]): 2

Cn1cc(NC(=O)c2ccc(NC(=O)c3nc(NC(=O)c4cc5ccccc5cn4)cn3C)cc2)nc1C(=O)NCCN1CCOCC1
MIC (Enterococcus faecium): 0.13 µg/mL (≈ 0.2 µM)
MIC (Staphylococcus aureus [1]): 0.06 µg/mL (≈ 0.0922 µM)
MIC (Staphylococcus aureus [2]; [20]): 1 µg/mL (≈ 1.54 µM)
MIC (Staphylococcus aureus [3]): 0.13 µg/mL (≈ 0.2 µM)
MIC (Streptococcus pneumoniae): 0.25 µg/mL (≈ 0.384 µM)

Cn1cc(NC(=O)c2ccc(NC(=O)c3cc(NC(=O)c4cc5ccccc5cn4)cn3C)cc2)cc1C(=O)NCCN1CCC(O)CC1
MIC (Staphylococcus aureus [1]): 0.5 µg/mL (≈ 0.754 µM)
MIC (Staphylococcus aureus [12]): 16 µg/mL (≈ 24.1 µM)
MIC (Staphylococcus aureus [3]): 0.5 µg/mL (≈ 0.754 µM)

Cn1cc(NC(=O)c2cc3ccccc3cn2)cc1C(=O)Nc1ccc(C(=O)Nc2cn(C)c(C(=O)NCCN3CCOCC3)n2)cc1
MIC (Enterococcus faecium): 0.008 µg/mL (≈ 0.0123 µM)
MIC (Staphylococcus aureus [1]): 0.008 µg/mL (≈ 0.0123 µM)
MIC (Staphylococcus aureus [2]; [20]): 0.13 µg/mL (≈ 0.2 µM)
Efficacy (Mus musculus [10]): 1
MIC (Staphylococcus aureus [13]): 8 ng/mL (≈ 0.0123 µM)
MIC (Staphylococcus aureus [3]): 0.008 µg/mL (≈ 0.0123 µM)
MIC (Streptococcus pneumoniae): 0.03 µg/mL (≈ 0.0462 µM)

COCCN(CCNC(=O)c1nc(NC(=O)c2ccc(NC(=O)c3cc(NC(=O)c4cc5ccccc5cn4)cn3C)cc2)cn1C)CCOC
MIC (Staphylococcus aureus [14]): 0.5 µg/mL (≈ 0.719 µM)
MIC (Staphylococcus aureus [15]): 0.13 µg/mL (≈ 0.187 µM)
MIC (Staphylococcus aureus [16]): 2 µg/mL (≈ 2.87 µM)
Efficacy (Mus musculus [4]): 0

COC1CCN(CCNC(=O)c2cc(NC(=O)c3ccc(NC(=O)c4cc(NC(=O)c5cc6ccccc6cn5)cn4C)cc3)cn2C)CC1
MIC (Staphylococcus aureus [1]): 1 µg/mL (≈ 1.48 µM)
MIC (Staphylococcus aureus [2]; [20]): 8 µg/mL (≈ 11.8 µM)
MIC (Staphylococcus aureus [3]): 1 µg/mL (≈ 1.48 µM)

Cn1cc(NC(=O)c2ccc(NC(=O)c3cc(NC(=O)c4cc5ccccc5cn4)cn3C)cc2)cc1C(=O)NCCN1CCOCC1
MIC (Enterococcus faecium): 1 µg/mL (≈ 1.54 µM)
MIC (Staphylococcus aureus [1]): 0.06 µg/mL (≈ 0.0925 µM)
MIC (Staphylococcus aureus [17]): 0.06 µg/mL (≈ 0.0925 µM)
MIC (Staphylococcus aureus [18]): 0.13 µg/mL (≈ 0.2 µM)
MIC (Staphylococcus aureus [2]): 1 µg/mL (≈ 1.54 µM)
MIC (Staphylococcus aureus [2]; [20]): 1 µg/mL (≈ 1.54 µM)
Efficacy (Mus musculus [4]): 5
Efficacy (Mus musculus [10]): 3
Efficacy (Mus musculus [11]): 0
MIC (Staphylococcus aureus [13]): 250 ng/mL (≈ 0.385 µM)
MIC (Staphylococcus aureus [3]): 0.06 µg/mL (≈ 0.0925 µM)
MIC (Streptococcus pneumoniae): 0.06 µg/mL (≈ 0.0925 µM)

Cn1cc(NC(=O)c2cc3cc4c(cc3s2)OCO4)cc1C(=O)Nc1ccc(C(=O)Nc2cn(C)c(C(=O)NCCN3CCC(O)CC3)n2)cc1
MIC (Staphylococcus aureus [1]): 0.008 µg/mL (≈ 0.0112 µM)
Efficacy (Mus musculus [9]): 3
Efficacy (Mus musculus [11]): 4
MIC (Staphylococcus aureus [13]): 8 ng/mL (≈ 0.0112 µM)
MIC (Staphylococcus aureus [3]): 0.008 µg/mL (≈ 0.0112 µM)
MIC (Staphylococcus aureus [19]): 1 µg/mL (≈ 1.4 µM)

Reference: ChEMBL document CHEMBL1137210, “DNA binding ligands with improved in vitro and in vivo potency against drug-resistant Staphylococcus aureus” (2004)
